TDP2 absorb – blocks human TDP2 phosphodiesterase activity; recombinant TDP2, T5PNP hydrolysis, p-nitrophenol absorbance 415 nm; inhibition, % at 12.8 µM; hit rate 0.34% among 370,000; AID 720702;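 active = inhibition above the mean of all tested compounds plus 3 SD, set per campaign, cut at about 25% in these data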
Target sequence (O95551 whole entry, looked up): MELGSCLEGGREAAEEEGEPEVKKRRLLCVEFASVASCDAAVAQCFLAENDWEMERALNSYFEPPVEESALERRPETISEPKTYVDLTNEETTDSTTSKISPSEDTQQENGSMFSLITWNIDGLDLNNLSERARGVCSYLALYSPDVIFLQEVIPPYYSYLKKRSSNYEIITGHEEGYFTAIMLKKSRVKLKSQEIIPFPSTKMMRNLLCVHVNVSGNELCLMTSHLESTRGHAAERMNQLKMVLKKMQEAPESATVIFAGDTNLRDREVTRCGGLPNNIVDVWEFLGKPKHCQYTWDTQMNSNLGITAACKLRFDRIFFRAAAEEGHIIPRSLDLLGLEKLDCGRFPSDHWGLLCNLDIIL
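Test system: human TDP2 enzyme; Input: 120 nM TDP2 per well; Buffer or medium: Mg2+-containing Tris-HCl buffer, pH 7.5; Reagent: 5 mM T5PNP; Dosing: 12.8 µM single point, 1% DMSO; Incubation: reaction 2 h, 37 °C; Detection: p-Nitrophenol epi absorbance; Read-out: % inhibition relative to enzyme-containing and enzyme-free wells; Replicates: single well per compound.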
Apaf-1 inh – human Apaf-1 inhibition. reconstituted apoptosome caspase-3 activity, DEVD-Rh110 fluorescence. inhibition, % at 20 µM. O14727. AID 489030. hit rate 0.71% among 330,000; active = inhibition of at least 40% at 20 µM
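Material: biochemical Apaf-1 apoptosome reconstitution. Medium: Hepes buffer, pH 7.5. Also added: cytochrome c activation, bis-DEVD rhodamine 110 substrate. Timing: 30 min compound preincubation, 50 min activation, room temperature. Measured by: rhodamine 110 fluorescence at Ex 480/Em 540 nm.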
PP5 primary – PP5 (human) phosphatase inhibition. P53041. purified PP5c, OMFP substrate fluorescence. inhibition, % at 6.7 µM. hit rate 0.18% among 320,000. AID 1987;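 active = inhibition above the campaign's mean inhibition across all tested compounds plus 3 SD, cut at about 9.5% in these data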
PP1 counter – counter-screen for PP5 inhibitors: inhibitors of human PP1-alpha. P62136. purified PP1alpha, OMFP fluorescence. hit rate 0.9% among 320,000. inhibition, % at 6.7 µM. AID 2235;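 active = inhibition above the mean inhibition of all tested compounds plus 3 SD, computed separately for each screening campaign, cut at about 15% in these data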
Target sequence (P62136 whole entry, looked up): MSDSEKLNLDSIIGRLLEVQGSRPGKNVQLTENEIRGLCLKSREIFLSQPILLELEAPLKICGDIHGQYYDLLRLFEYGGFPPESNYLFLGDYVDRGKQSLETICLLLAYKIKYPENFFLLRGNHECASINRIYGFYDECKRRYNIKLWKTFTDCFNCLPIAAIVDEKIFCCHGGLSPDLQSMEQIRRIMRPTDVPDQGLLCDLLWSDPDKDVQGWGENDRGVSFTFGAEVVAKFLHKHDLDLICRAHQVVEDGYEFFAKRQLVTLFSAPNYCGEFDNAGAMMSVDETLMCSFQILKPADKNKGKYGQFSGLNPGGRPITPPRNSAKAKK
GSTO1 counter – counter-screen for RBBP9 inhibitors: inhibitors of human GSTO1; P78417; recombinant GSTO1, activity-based probe fluorescence polarization; inhibition, % at 5.96 µM; hit rate 1.1% among 300,000;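 active = inhibition above the campaign mean inhibition plus 3 SD, cut at about 35% in these data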
GSTO1 inh conf – GSTO1 (human) inhibition, confirmation | shares compounds with GSTO1 counter | recombinant GSTO1, probe fluorescence polarization | hit rate 54% among 2,400 | AID 2176 | inhibition, % at 5.96 µM;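 active = inhibition above the primary screen's cutoff, its mean inhibition plus 3 SD, cut at about 35% in these data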;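 also: loss of polarization as inhibitors block binding of rhodamine sulfonate ester activity probe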
GSTO1 recomb ABPP – blocks recombinant human glutathione S-transferase omega 1; shares compounds with GSTO1 counter; hit rate 30% among 130; AID 463110; recombinant GSTO1, gel ABPP SE-Rh probe fluorescence; inhibition, % at 1 µM;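 active = inhibition of the enzyme GSTO1 above about 75%, limit read from the data; inactive = inhibition below that limit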
Hits are given with their value; n = inactive; x = not tested or not shown; + = active, no number. Compounds with a hit are over-represented: about 2.1% of the library has one in this group of screens.

SMILES | TDP2 absorb | Apaf-1 inh | PP5 primary | PP1 counter | GSTO1 counter | GSTO1 inh conf | others
O=C(OCCCN1CCC2(CCC(c3ccccc3)CC2)C1=O)c1ccccc1 (centres undefined) | n | x | x | x | x | x
C[C@H]1CCCN1c1ccc2c(c1)O[C@@H]1CCN(C1)S2(=O)=O | n | x | x | x | x | x
COc1ccc(C2C(C(=O)N3CCN(c4ccccc4C)CC3)CC(=O)N2c2ccc(OC)cc2)cc1 (centres undefined) | n | x | x | x | x | x
Cc1ccccc1NC(=S)NCc1ccc2c(c1)cc(C)n2C | n | n | n | n | n | x
O=C1CC(c2ccc(O)cc2)Oc2cc(O)cc(O)c21 (centres undefined) | n | n | n | n | n | x
COC(=O)c1c([N+](=O)[O-])c(OC)c(OC)c(OC)c1[N+](=O)[O-] | n | n | n | n | 39.0 | 53.5
Cc1ccc(C(NC(=O)N2CCOCC2)C(Cl)Cl)cc1F (centres undefined) | n | n | n | n | n | x
O=C(O)c1ccc2c(c1)C(=O)/C(=C\c1ccco1)C2=O | n | n | n | n | 40 | 50
O=C(CNC(=O)c1ccc(Cl)cc1)OCC(=O)c1ccccc1 | n | n | n | n | n | x
CC(C)(c1ccccc1)c1ccc(OCC2CO2)cc1 (centres undefined) | n | n | n | n | 94 | 91 | GSTO1 recomb ABPP=n
C=CCn1c(SCC(=O)c2ccc(O)c(O)c2)nnc1-c1cccnc1 | n | n | n | n | 40 | n
N#Cc1nc(COc2ccccc2F)oc1NCCc1ccccc1 | n | n | n | n | 43 | n
O=C(NNC(=O)C(Cl)Cl)c1cnn(-c2ccccc2)c1C(F)(F)F | n | n | n | n | 49 | n
O=C1c2ccccc2C(=O)N1CCOc1ccccc1Cl | n | n | n | n | n | x
CCOc1ccc(NC(=O)C2C(C(=O)O)C3(Cl)C(Cl)=C(Cl)C2(Cl)C3(Cl)Cl)cc1 (centres undefined) | n | n | n | n | 44 | n
CC(C)C(=O)N(c1cc2sc(=O)oc2c2ccccc12)S(=O)(=O)c1cccs1 | n | n | n | n | 85 | 43
O=C(NC1CCCCN(Cc2cccc(F)c2)C1=O)c1ccc2ccccc2c1 (centres undefined) | n | x | x | x | x | x
CC(C)CN1C(=O)[C@]2(CC(=O)N(C)C2c2ccccc2)c2cc(-n3cc(CCCC#N)nn3)ccc21 (some centres undefined) | n | x | x | x | x | x
CCSC1=C(C#N)C2(CCCCC2)C(C#N)=C(N)N1 | n | n | n | n | n | x
CCCCN1C(=N)N([C@@H](C)CN2CCC[C@H]2CN2C(N)=NC[C@@H]2Cc2ccccc2)C[C@H]1[C@H](C)CC | n | n | x | x | x | x
COc1ccccc1NC(=O)OCCCN1CCC2(CCC(C)CC2)C1=O (centres undefined) | n | x | x | x | x | x
Cc1cccc(C)c1NCc1nnc(SCC(=O)Nc2nc(-c3ccccc3)cs2)n1-c1ccccc1 | n | n | n | n | n | x
Cn1c2ccc(Cl)cc2c2nc3ccccc3nc21 | n | n | n | n | 76 | n
O=C1CCCC2=C1C(c1ccco1)Nc1ccc3ccccc3c12 (centres undefined) | n | n | n | n | 38 | n
O=C(NCc1c(F)cccc1F)C1CCC(CNS(=O)(=O)c2cccc3cccnc23)CC1 (centres undefined) | n | x | x | x | x | x
SMILES | TDP2 absorb | Apaf-1 inh | PP5 primary | PP1 counter | GSTO1 counter | GSTO1 inh conf | others
NC(=O)CCn1c(C(=O)c2ccc(Cl)cc2)c2ccccc2[n+]1[O-] | n | n | n | n | 50 | n
COC(=O)C1(C)CCCC2(C)C3CCC(C(C)C)C(CO)C3C(CO)CC12 (centres undefined) | n | x | x | x | x | x
Cn1c(=O)cc(SCC(=O)NCc2ccco2)c2ccccc21 | n | n | n | n | n | x
CCOc1cc(CNc2ccc(N(C)C)cc2)cc(Br)c1OCC(=O)NC(C)(C)C | n | 44 | n | n | 81 | n
O=C(c1[nH]ncc1-c1cccc(Br)c1)C1CO1 (centres undefined) | n | n | n | n | 82.1 | 89.7 | GSTO1 recomb ABPP=n
C1CCc2nc3c(nc2C1)CCCC3 | n | n | n | n | n | x
CCN(CC)c1ccc2c(-c3ccc(S(=O)(=O)O)cc3S(=O)(=O)[O-])c3ccc(=[N+](CC)CC)cc-3oc2c1 | x | n | n | n | 198 | +
COc1ccc(NC(=S)NNc2ccc(S(=O)(=O)Nc3ccccc3C(=O)O)cc2[N+](=O)[O-])cc1 | n | n | n | n | 67 | 80
Cc1ccc(S(=O)(=O)/N=C2\C=C(NS(=O)(=O)c3ccccc3)C(=O)c3ccccc32)cc1 | n | x | x | x | x | x
O=[N+]([O-])c1cc([N+](=O)[O-])c2cccnc2c1Oc1ccccc1O | n | x | n | n | 50 | n
COC/C=C/C1=CC2=CC(=O)C(C)(OC(=O)c3cnc4ccccc4n3)C(=O)C2=CN1CCc1c[nH]c2ccccc12 (centres undefined) | x | n | n | 17 | 45 | n
Cc1cc(C)cc(-n2c(C)cc(C(=O)CSc3nnnn3C)c2C)c1 | n | n | n | n | 49 | 43
COc1ccc(C2=CC3=C(Br)C(=O)C(C)(OC(=O)C4CCCC4)C(=O)C3=CO2)cc1 (centres undefined) | x | n | n | n | 39 | n
CC(C)NC(=O)CN1CCN(C(=O)CCl)CC1 | n | n | n | n | 38 | 58 | GSTO1 recomb ABPP=n
O=C(CCl)c1cc2c3c(c1)CC(=O)N3CCC2 | n | n | n | n | 52 | 67
COCCN=c1scc(-c2ccco2)n1/N=C/c1ccc(O)c(O)c1O | n | n | n | n | 69 | n
C=CCn1c(SCC(=O)c2ccc(O)c(O)c2)nnc1-c1cccc(C)c1 | n | n | n | n | x | x
Cc1cccc(C)c1-n1nnnc1C1(C)Cn2nccc2C(=O)N1Cc1ccc(F)cc1 (centres undefined) | n | x | x | x | x | x
Oc1ccc(/C=N/N=C/c2ccc(O)c(O)c2)cc1O | n | n | n | n | 39 | n
CCCCN1CC[C@@H](C)Oc2cc(Br)ccc2S1(=O)=O | n | x | x | x | x | x
CC(CCc1ccccc1)NC(=O)COC(=O)c1cc(NS(=O)(=O)c2ccc(Cl)c([N+](=O)[O-])c2)ccc1O (centres undefined) | n | n | n | n | 43 | 49
O=[N+]([O-])c1ccc(O)c2ncccc12 | n | n | n | n | 45 | n
O=C(NC1CCCCC1)C(c1ccncc1)n1c(=O)c(-c2cc3ccccc3[nH]2)nc2ccccc21 (centres undefined) | n | x | x | x | x | x
CCC(C)N(C(=O)CSc1nnc(-c2cc(OC)c(OC)c(OC)c2)o1)C(C)CC (centres undefined) | n | x | x | x | x | x
O=C(CSc1nnc(-c2ccccn2)n1-c1ccc(Cl)cc1)Nc1ccc2c(c1)OCCO2 | n | x | x | x | x | x
Cc1ccc(F)cc1C(=O)N1CCCCC1c1cc(C(=O)Nc2ccc(F)c(Cl)c2)no1 (centres undefined) | n | x | x | x | x | x
CC(=O)N1CCCN(S(=O)(=O)c2ccc3c(c2)n(C)c(=O)c(=O)n3C)CC1 | n | x | x | x | x | x
O=c1c(=Nc2ccccc2O)c(=O)c2ccccc12 | n | n | n | n | 68 | n
CS(=O)(=O)c1ccc2c(c1)sc1nc(=O)c(/C=C3/C=CC(=O)C(O)=C3)c(N)n12 | n | n | n | n | 44 | n
